Assay results published in ChEMBL document CHEMBL1157184, “Hymenoic acid, a novel specific inhibitor of human DNA polymerase lambda from a fungus of Hymenochaetaceae sp” (Bioorg Med Chem, 2008).
Active and inactive are the calls of the source.

Experiments:
[1] = biological target: T1, DNA polymerase iota (Homo sapiens) (UniProt Q9UNA4); experiment: Inhibition of human DNA polymerase iota at 200 uM
T1 sequence (whole entry): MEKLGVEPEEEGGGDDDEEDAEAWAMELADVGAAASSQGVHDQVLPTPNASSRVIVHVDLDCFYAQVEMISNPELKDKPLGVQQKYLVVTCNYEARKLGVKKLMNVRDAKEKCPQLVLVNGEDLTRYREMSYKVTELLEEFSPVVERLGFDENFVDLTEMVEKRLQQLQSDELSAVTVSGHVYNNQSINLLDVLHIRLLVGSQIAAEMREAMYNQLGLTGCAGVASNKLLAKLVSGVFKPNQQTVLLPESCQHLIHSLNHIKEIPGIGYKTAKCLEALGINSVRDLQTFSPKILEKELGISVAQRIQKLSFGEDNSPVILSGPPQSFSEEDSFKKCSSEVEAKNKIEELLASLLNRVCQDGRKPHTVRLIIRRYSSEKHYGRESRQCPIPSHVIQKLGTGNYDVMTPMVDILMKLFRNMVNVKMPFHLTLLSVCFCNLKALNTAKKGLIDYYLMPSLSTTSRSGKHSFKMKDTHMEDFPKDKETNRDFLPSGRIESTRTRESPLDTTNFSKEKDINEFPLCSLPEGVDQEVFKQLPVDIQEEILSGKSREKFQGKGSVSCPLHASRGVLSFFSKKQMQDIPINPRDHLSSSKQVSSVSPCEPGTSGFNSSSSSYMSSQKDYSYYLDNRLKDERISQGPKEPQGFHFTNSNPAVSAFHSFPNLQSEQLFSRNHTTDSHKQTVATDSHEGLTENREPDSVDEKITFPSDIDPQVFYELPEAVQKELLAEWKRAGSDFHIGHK
Summary of the method: (§1)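 Compound dissolved in DMSO and sonicated 30 s, then held with each polymerase (final 0.05 U) in 50 mM Tris-HCl pH 7.5, 1 mM DTT, 50% glycerol, 0.1 mM EDTA at 0 °C for 10 min. Reaction with poly(dA)/oligo(dT)12-18 and dTTP ran 60 min at 37 °C (Taq at 74 °C). Activity relative to no-compound control; means ± SEM, four independent experiments.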

[2] = biological target: T2, DNA polymerase alpha catalytic subunit (Drosophila melanogaster) (UniProt P26019); experiment: Inhibition of fruit fly DNA polymerase alpha at 200 uM; summary of the method: as §1
T2 sequence (whole entry): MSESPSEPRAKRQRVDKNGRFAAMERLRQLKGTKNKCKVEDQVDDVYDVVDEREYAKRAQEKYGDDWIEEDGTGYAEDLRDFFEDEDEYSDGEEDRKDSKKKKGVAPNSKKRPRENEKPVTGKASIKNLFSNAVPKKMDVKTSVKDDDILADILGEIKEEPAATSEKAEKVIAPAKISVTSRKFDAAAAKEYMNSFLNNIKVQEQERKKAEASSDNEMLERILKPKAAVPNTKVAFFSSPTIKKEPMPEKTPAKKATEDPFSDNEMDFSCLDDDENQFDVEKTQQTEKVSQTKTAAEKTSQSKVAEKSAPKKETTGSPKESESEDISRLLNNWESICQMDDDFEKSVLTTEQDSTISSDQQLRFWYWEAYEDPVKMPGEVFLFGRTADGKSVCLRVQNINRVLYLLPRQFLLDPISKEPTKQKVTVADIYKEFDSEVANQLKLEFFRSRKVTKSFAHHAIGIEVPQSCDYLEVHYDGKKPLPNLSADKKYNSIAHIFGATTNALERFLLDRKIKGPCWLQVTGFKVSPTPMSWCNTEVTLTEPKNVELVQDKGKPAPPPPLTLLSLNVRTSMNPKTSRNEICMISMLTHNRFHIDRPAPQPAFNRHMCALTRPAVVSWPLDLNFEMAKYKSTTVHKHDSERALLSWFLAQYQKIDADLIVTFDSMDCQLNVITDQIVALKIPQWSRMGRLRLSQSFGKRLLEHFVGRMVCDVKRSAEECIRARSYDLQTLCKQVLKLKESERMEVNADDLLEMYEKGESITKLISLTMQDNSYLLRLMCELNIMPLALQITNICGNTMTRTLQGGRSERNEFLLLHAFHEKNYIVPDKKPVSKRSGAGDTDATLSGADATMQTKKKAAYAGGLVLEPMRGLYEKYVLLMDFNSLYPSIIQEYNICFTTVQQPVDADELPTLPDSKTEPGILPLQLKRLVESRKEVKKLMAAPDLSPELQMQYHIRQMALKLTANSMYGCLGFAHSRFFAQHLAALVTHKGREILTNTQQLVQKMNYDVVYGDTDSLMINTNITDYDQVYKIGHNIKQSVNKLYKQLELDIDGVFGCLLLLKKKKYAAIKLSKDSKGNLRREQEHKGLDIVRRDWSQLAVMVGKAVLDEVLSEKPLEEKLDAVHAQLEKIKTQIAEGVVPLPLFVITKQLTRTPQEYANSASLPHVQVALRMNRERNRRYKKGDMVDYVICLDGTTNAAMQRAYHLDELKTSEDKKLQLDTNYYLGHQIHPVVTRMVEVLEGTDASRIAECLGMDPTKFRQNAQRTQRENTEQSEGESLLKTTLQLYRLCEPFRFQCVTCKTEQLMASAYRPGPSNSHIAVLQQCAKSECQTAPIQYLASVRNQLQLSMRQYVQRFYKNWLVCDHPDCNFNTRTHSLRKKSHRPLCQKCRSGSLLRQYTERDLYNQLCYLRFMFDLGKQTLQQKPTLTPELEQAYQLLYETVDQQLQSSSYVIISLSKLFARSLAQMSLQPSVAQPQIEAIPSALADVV

[3] = biological target: DNA polymerase beta (Rattus norvegicus) (UniProt P06766); experiment: Inhibition of rat DNA polymerase beta at 200 uM; summary of the method: as §1
[4] = test system: T4 polynucleotide kinase (Bacteriophage T4); experiment: Inhibition of T4 polynucleotide kinase at 200 uM

Measured: Activity

C/C(=C\CC[C@H](C)C(=O)O)[C@H]1CC[C@H](C(=O)O)CC1
inactive: all assays above
